# Assay results of several laboratories.
# Protocols differ between the studies behind these lines.
# Target: Myosin light chain kinase (MYLK3, Homo sapiens, UniProt Q32MK0)
# Residues used in one study (Q32MK0 1-819): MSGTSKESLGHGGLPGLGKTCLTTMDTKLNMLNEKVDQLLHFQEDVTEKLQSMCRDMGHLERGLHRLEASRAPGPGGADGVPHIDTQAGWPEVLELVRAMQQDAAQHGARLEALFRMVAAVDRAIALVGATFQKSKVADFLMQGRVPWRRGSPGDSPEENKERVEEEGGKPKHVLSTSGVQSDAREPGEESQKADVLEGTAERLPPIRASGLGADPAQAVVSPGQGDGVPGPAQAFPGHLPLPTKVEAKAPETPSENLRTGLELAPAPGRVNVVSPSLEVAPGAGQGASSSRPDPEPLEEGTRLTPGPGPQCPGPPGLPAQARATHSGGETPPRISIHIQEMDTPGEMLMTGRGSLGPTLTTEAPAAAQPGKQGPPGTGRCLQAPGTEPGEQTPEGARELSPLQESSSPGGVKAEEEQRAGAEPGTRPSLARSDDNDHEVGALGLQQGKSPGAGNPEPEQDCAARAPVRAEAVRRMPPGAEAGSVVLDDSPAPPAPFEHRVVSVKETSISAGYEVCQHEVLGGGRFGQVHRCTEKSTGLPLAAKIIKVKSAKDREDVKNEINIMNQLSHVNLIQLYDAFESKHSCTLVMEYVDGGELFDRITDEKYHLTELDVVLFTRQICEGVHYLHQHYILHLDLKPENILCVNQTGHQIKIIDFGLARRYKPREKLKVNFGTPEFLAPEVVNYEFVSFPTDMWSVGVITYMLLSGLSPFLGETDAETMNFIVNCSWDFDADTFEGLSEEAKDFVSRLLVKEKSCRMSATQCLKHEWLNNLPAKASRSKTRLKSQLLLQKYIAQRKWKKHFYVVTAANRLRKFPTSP
SMILES,observed,action,technique,tested at,measurement,result
Cn1cncc1[C@](O)(COc1ccc(C#N)cc1-c1ccc(OC(F)(F)F)cc1)c1ccc(C#N)cc1,cell-free assay,,competition with immobilised ligand,1 µM,remaining binding,100%
COc1cc(Nc2ncc(F)c(Nc3ccc4c(n3)NC(=O)C(C)(C)O4)n2)cc(OC)c1OC,binding,,competition with immobilised ligand,10 µM,inhibition,30%
Nc1ncc(-c2nc(N3CCOCC3)nc(N3CCOCC3)n2)c(C(F)F)n1,binding,,competition with immobilised ligand,10 µM,remaining binding,84%
COc1ncccc1-c1cnn2ccc(N3CCN(C(=O)OC(C)C)CC3)nc12,binding,,competition with immobilised ligand,1 µM,remaining binding,100%
Cn1cc(-c2cccc(N3CCc4c(sc5c4CC(C)(C)C5)C3=O)c2CO)cc(Nc2ccncn2)c1=O,enzyme activity,inhibitor,,1 µM,inhibition,-8%
N#CC1(c2ccccn2)CCN(Cc2cc(C(=O)O)c(=O)n3ccccc23)CC1,cell-free assay,,competition with immobilised ligand,1 µM,remaining binding,87%
Cc1nn(C)cc1-c1nc2c(N3CCN(Cc4ccc(Cl)cc4)CC3)c(Cl)cnc2[nH]1,binding,,competition with immobilised ligand,1 µM,remaining binding,100%
Cn1cc(-c2cc(F)cc(N3CCn4c(cc5c4CCCC5)C3=O)c2CO)cc(Nc2ccc(N3CCN(C4COC4)CC3)cn2)c1=O,enzyme activity,inhibitor,,0.1 µM,inhibition,-5%
